Several values for one entry are separate records, joined by “and”; a condition that tells them apart may be missing. Equal values may be shown once.
What was measured:
[1] = test system: HEK-293T; experiment: Multiplex assay against HEK293T; assay type: toxicity, cell-based; conditions: human
In short: (§1)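 On a CQ1 microscope at 37°C and 5% CO2, live cells were imaged after compound addition. They had been stained at seeding with Hoechst33342, BioTracker Green Microtubule Cytoskeleton Dye, MitoTracker Red and Annexin V Alexa Fluor 680. CellPathfinder machine-learning gating assigned cells to Hoechst high-intensity objects or normal cells, normal cells to healthy, pyknosed or fragmented nuclei, and pyknosed cells to mitotic or apoptotic. Tubulin, mitochondrial-mass and membrane-permeability phenotypes are per cents of healthy-nucleus cells.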

[2] = test system: U2OS; experiment: Multiplex assay against U2OS; assay type: toxicity, cell-based; conditions: human; in short: as §1
[3] = 24 h, 10 µM, compound concentration 10 uM
[4] = 48 h, 1 µM, compound concentration 1 uM
[5] = 48 h, 10 µM, compound concentration 10 uM
[6] = 12 h, 1 µM, compound concentration 1 uM
[7] = 12 h, 10 µM, compound concentration 10 uM
[8] = 24 h, 1 µM, compound concentration 1 uM

## CC[C@@H](C)Nc1nc(C)nc2c(-c3ccc(OC)nc3C)c(C)nn12 [PEXACERFONT]
[1]; [3]
  Population Healthy Nuclei (%): 79% and 78%
  Population Hoechst High Intensity Objects (%): 7% and 13%
  Population Membrane Permeable-Phenotype (%): 1% and 0%
  Population Mitochondria Different-Phenotype (%): 46% and 70%
  Population Mitotic Cells (%): 62% and 66%
  Population Normal (%): 92% and 86%
  Population Pyknosed Nuclei (%): 14%
  Population Tubulin-Different-Phenotype (%): 52% and 48%
  Total Cell Count: 612 and 371
[1]; [4]
  Population Apoptotic (%): 26% and 41%
  Population Fragmented Nuclei (%): 12% and 10%
  Population Healthy Nuclei (%): 80%
  Population Hoechst High Intensity Objects (%): 2%
  Population Membrane Permeable-Phenotype (%): 0% and 1%
  Population Mitochondria Different-Phenotype (%): 22% and 27%
  Population Mitotic Cells (%): 73% and 58%
  Population Normal (%): 97%
  Population Pyknosed Nuclei (%): 7% and 9%
  Population Tubulin-Different-Phenotype (%): 20% and 19%
  Total Cell Count: 816 and 520
[1]; [5]
  Population Apoptotic (%): 40%
  Population Fragmented Nuclei (%): 13% and 10%
  Population Healthy Nuclei (%): 77% and 72%
  Population Hoechst High Intensity Objects (%): 7% and 18%
  Population Membrane Permeable-Phenotype (%): 1% and 0%
  Population Mitochondria Different-Phenotype (%): 45% and 53%
  Population Mitotic Cells (%): 59% and 60%
  Population Normal (%): 92% and 81%
  Population Pyknosed Nuclei (%): 9% and 17%
  Population Tubulin-Different-Phenotype (%): 38% and 36%
  Total Cell Count: 692 and 390
[2]; [6]
  Population Apoptotic (%): 73% and 87%
  Population Fragmented Nuclei (%): 24% and 17%
  Population Healthy Nuclei (%): 66% and 76%
  Population Hoechst High Intensity Objects (%): 3% and 0%
  Population Membrane Permeable-Phenotype (%): 2% and 1%
  Population Mitochondria Different-Phenotype (%): 3% and 0%
  Population Mitotic Cells (%): 26% and 12%
  Population Normal (%): 96% and 99%
  Population Pyknosed Nuclei (%): 9% and 5%
  Population Tubulin-Different-Phenotype (%): 2% and 0%
  Total Cell Count: 258 and 136
[2]; [7]
  Population Apoptotic (%): 90%
  Population Fragmented Nuclei (%): 26% and 21%
  Population Healthy Nuclei (%): 64% and 70%
  Population Hoechst High Intensity Objects (%): 1%
  Population Membrane Permeable-Phenotype (%): 2% and 12%
  Population Mitochondria Different-Phenotype (%): 1% and 7%
  Population Mitotic Cells (%): 9% and 10%
  Population Normal (%): 98%
  Population Pyknosed Nuclei (%): 8% and 7%
  Population Tubulin-Different-Phenotype (%): 1% and 4%
  Total Cell Count: 265 and 128
[2]; [8]
  Population Apoptotic (%): 80% and 85%
  Population Fragmented Nuclei (%): 21% and 16%
  Population Healthy Nuclei (%): 69% and 75%
  Population Hoechst High Intensity Objects (%): 2%
  Population Membrane Permeable-Phenotype (%): 5% and 3%
  Population Mitochondria Different-Phenotype (%): 2% and 6%
  Population Mitotic Cells (%): 20% and 14%
  Population Normal (%): 97%
  Population Pyknosed Nuclei (%): 8%
  Population Tubulin-Different-Phenotype (%): 2%
  Total Cell Count: 346 and 172
[2]; [3]
  Population Apoptotic (%): 80% and 92%
  Population Fragmented Nuclei (%): 21% and 14%
  Population Healthy Nuclei (%): 71% and 77%
  Population Hoechst High Intensity Objects (%): 2% and 0%
  Population Membrane Permeable-Phenotype (%): 5% and 7%
  Population Mitochondria Different-Phenotype (%): 3%
  Population Mitotic Cells (%): 19% and 7%
  Population Normal (%): 97% and 99%
  Population Pyknosed Nuclei (%): 7% and 8%
  Population Tubulin-Different-Phenotype (%): 4% and 3%
  Total Cell Count: 307 and 159
[2]; [4]
  Population Apoptotic (%): 88% and 91%
  Population Fragmented Nuclei (%): 16%
  Population Healthy Nuclei (%): 75% and 73%
  Population Hoechst High Intensity Objects (%): 1% and 2%
  Population Membrane Permeable-Phenotype (%): 3% and 5%
  Population Mitochondria Different-Phenotype (%): 1% and 4%
  Population Mitotic Cells (%): 11% and 8%
  Population Normal (%): 98% and 97%
  Population Pyknosed Nuclei (%): 7% and 9%
  Population Tubulin-Different-Phenotype (%): 1% and 4%
  Total Cell Count: 476 and 261
[2]; [5]
  Population Apoptotic (%): 94% and 100%
  Population Fragmented Nuclei (%): 17% and 13%
  Population Healthy Nuclei (%): 74% and 77%
  Population Hoechst High Intensity Objects (%): 1%
  Population Membrane Permeable-Phenotype (%): 4% and 6%
  Population Mitochondria Different-Phenotype (%): 1% and 3%
  Population Mitotic Cells (%): 5% and 0%
  Population Normal (%): 98%
  Population Pyknosed Nuclei (%): 8%
  Population Tubulin-Different-Phenotype (%): 1% and 2%
  Total Cell Count: 478 and 242

Reference: ChEMBL document CHEMBL5724801, “EUbOPEN Chemogenomics Library - Multiplex” (2024)
